Test results published in ChEMBL document CHEMBL3588846, “Aryl Pyrazoles as Potent Inhibitors of Arginine Methyltransferases: Identification of the First PRMT6 Tool Compound” (ACS Med Chem Lett, 2015).
The source made the active and inactive calls. The rule behind the calls is not given here.

Tests used:
[1] = target: T1, Protein arginine N-methyltransferase 6 (Homo sapiens, UniProt Q96LA8); experiment: Inhibition of FLAG and hexa-histidine tagged full-length human PRMT6 expressed in HEK293F cells pre-incubated for 30 mins before addition of a [3H]SAM and peptide mix; assay type: cell-based
[2] = target: T2, Protein arginine N-methyltransferase 1 (Homo sapiens, UniProt Q99873); experiment: Inhibition of N-terminal GST tagged full-length human PRMT1 expressed in high five insect cells pre-incubated for 30 mins before addition of a [3H]SAM and peptide mix
[3] = target: Protein arginine N-methyltransferase 8 (Homo sapiens, UniProt Q9NR22); experiment: Inhibition of N-terminal GST tagged full-length human PRMT8 expressed in Escherichia coli (BL21(DE3) pre-incubated for 30 mins before addition of a [3H]SAM and peptide mix
[4] = target: T1, Protein arginine N-methyltransferase 6; experiment: Inhibition of his-tagged PRMT6 (unknown origin) expressed in human A375 cells assessed as reduction in H3R2 methylation at 0.01 to 20 uM incubated for 48 hrs by Western blot method; assay type: cell-based, A-375
[5] = AUC (0 to infinity) in Sprague-Dawley rat at 5 mg/kg, sc by LC-MS/MS method; assay type: ADME, organism-based; design: dose 5 mg/kg, route subcutaneous, time infinity; conditions: in vivo
A-375 = experiment: Effect on PRMT6 expression in human A375 cells transfected with his-tagged PRMT6 at 0.01 to 20 uM incubated for 48 hrs by Western blot method; assay type: functional, cell-based
Procedure, shortened: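 A375 cells were transfected with a PRMT6 expression construct, with empty vector as the control, and PRMT6 was overexpressed for 48 h. Compound exposure also lasted 48 h. PRMT6 protein levels were then checked in the treated cells.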

[6] = Terminal half life in Sprague-Dawley rat at 1 mg/kg, iv administered as single dose by LC-MS/MS method; assay type: ADME, organism-based; conditions: in vivo, read-out: beta t1/2 (converted)
Rattus norvegicus = experiment: Time above biochemical PRMT6 IC50 in Sprague-Dawley rat at 5 mg/kg, sc by LC-MS/MS method
[7] = Oral bioavailability in rat; assay type: ADME, organism-based; conditions: in vivo
[8] = Permeability of the compound at 10 uM at pH 7.4 by LC-MS/MS based PAMPA method; assay type: physicochemical; conditions: read-out: permeability
[9] = Bioavailability in Sprague-Dawley rat at 5 mg/kg, sc by LC-MS/MS method; assay type: ADME, organism-based; conditions: in vivo
[10] = target: T2, Protein arginine N-methyltransferase 1; experiment: Inhibition of PRMT1 in human A375 cells assessed as effect on monomethyl R*GG motif methylation at 0.01 to 20 uM incubated for 48 hrs by Western blot method; assay type: cell-based, A-375
[11] = AUC (0 to infinity) in Sprague-Dawley rat at 1 mg/kg, iv administered as single dose by LC-MS/MS method; assay type: ADME, organism-based; design: dose 1 mg/kg, route intravenous, time infinity; conditions: in vivo
[12] = Cmax in Sprague-Dawley rat at 5 mg/kg, sc by LC-MS/MS method; assay type: ADME, organism-based; design: dose 5 mg/kg, route subcutaneous; conditions: in vivo
[13] = AUC (0 to t) in Sprague-Dawley rat at 1 mg/kg, iv administered as single dose by LC-MS/MS method; assay type: ADME, organism-based; conditions: in vivo
[14] = Clearance in Sprague-Dawley rat at 1 mg/kg, iv administered as single dose by LC-MS/MS method; assay type: ADME, organism-based; conditions: in vivo
[15] = Unbound fraction in Sprague-Dawley rat plasma at 1 uM at 37 degC by equilibrium dialysis and LC-MS/MS method; assay type: ADME, cell-free
[16] = Terminal half life in Sprague-Dawley rat at 5 mg/kg, sc by LC-MS/MS method; assay type: ADME, organism-based; conditions: in vivo, read-out: beta t1/2 (converted)
[17] = AUC (0 to t) in Sprague-Dawley rat at 5 mg/kg, sc by LC-MS/MS method; assay type: ADME, organism-based; conditions: in vivo
[18] = Volume of distribution at steady state in Sprague-Dawley rat at 1 mg/kg, iv administered as single dose by LC-MS/MS method; assay type: ADME, organism-based; conditions: in vivo, read-out: Vdss
[19] = Tmax in Sprague-Dawley rat at 5 mg/kg, sc by LC-MS/MS method; assay type: ADME, organism-based; conditions: in vivo
[20] = Unbound fraction in human plasma at 1 uM at 37 degC by equilibrium dialysis and LC-MS/MS method; assay type: ADME, cell-free

Chain of Protein arginine N-methyltransferase 8 (Q9NR22 whole entry): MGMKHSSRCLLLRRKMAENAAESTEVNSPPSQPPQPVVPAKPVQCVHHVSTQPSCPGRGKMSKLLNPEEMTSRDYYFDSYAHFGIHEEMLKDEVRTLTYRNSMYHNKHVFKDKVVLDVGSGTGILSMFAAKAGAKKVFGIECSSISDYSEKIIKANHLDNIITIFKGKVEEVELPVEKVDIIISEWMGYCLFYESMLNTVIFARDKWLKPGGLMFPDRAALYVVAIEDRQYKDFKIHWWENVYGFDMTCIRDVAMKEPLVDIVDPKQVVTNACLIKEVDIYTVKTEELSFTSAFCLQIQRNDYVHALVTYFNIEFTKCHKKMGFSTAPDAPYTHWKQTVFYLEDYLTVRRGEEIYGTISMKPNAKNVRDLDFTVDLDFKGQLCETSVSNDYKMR
T1 sequence (Q96LA8 whole entry): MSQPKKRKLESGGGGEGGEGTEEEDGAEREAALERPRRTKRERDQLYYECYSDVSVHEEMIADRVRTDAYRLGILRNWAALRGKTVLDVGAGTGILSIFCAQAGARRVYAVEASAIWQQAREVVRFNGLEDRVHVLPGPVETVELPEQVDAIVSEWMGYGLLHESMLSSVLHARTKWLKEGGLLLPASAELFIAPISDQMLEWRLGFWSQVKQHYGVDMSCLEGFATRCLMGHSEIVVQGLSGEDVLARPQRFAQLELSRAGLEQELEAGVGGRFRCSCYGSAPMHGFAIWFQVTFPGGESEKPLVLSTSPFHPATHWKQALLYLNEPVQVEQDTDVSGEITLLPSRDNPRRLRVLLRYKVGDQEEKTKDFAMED
T2 sequence (Q99873 whole entry): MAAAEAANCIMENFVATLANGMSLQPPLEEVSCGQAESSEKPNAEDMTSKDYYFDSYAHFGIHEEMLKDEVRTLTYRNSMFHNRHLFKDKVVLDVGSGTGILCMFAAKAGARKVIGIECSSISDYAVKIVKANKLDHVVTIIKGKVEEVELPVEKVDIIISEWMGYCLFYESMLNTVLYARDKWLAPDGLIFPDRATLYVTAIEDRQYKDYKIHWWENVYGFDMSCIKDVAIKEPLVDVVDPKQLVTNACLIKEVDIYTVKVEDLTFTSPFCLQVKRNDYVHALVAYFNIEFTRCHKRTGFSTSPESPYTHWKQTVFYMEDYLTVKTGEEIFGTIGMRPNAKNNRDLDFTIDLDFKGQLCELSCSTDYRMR

With `CC(C)Oc1ccc(-c2[nH]ncc2CN(C)CCN)cc1Cl` the IC50 [1] was 8 nM.
With `CNCCN(C)Cc1cn[nH]c1-c1ccc(OC(CO)C(C)C)cc1` (stereo not drawn) the IC50 [2] was 27 nM.
With `CNCCN(C)Cc1c[nH]nc1-c1ccc(Oc2cccc(C(=O)N(C)C)c2)cc1` the IC50 [3] was 179 nM and the IC50 [1] was 3 nM.
With `CNCCN(C)Cc1c[nH]nc1-c1cc(OC(CO)CC(C)C)cc(C(F)(F)F)c1` (stereo not drawn) the IC50 [4] was > 20000 nM.
With `CNCCN(C)Cc1c[nH]nc1-c1ccc(O[C@H]2C[C@H](OCCC3CCOCC3)C2)cc1` the AUC(0-inf) [5] was 2780 ng·h/mL, the Activity (A-375) was “inactive” and the half-life [6] was 8.54 h. The Time (Rattus norvegicus) was > 12 h, the bioavailability [7] was < 5% and the Papp at 10 µM [8] was 0.1 ×10⁻⁶ cm/s. The IC50 [4] was 637 nM, the bioavailability [9] was 65.6% and the IC50 [10] was 7100 nM. For the same molecule, the AUC(0-inf) [11] was 846 ng·h/mL, the Cmax [12] was 844 ng/mL and the AUC(0-t) [13] was 745 ng·h/mL. The clearance [14] was 19.7 mL/min/kg, the fraction unbound at 1 µM [15] was 0.51 and the half-life [16] was 9.19 h. For the same molecule, the AUC(0-t) [17] was 2460 ng·h/mL, the Vd [18] was 11.1 L/kg and the Tmax [19] was 0.444 h. It also gave a fraction unbound at 1 µM [20] of 0.52.
`CNCCN(C)Cc1c[nH]nc1-c1cc(OCCc2ccccc2)cc(C(F)(F)F)c1` gave an IC50 [3] of 23 nM and an IC50 [1] of 327 nM.
Molecule `CNCCN(C)Cc1n[nH]cc1-c1ccc(Oc2ccccc2C(=O)NC)cc1` has an IC50 [3] of 65 nM and an IC50 [1] of 5 nM.
`CN(CCN)Cc1c[nH]nc1-c1ccc(OCCCN2CCOCC2)cc1` showed an IC50 [1] of 13 nM.
Work on `CCOc1ccc(-c2[nH]ncc2CN(C)CCNC)cc1` yielded an IC50 [1] of 25 nM.
For `CC(C)Oc1c(Cl)cc(-c2c[nH]nc2CN(C)CCN)cc1C(F)(F)F`, the IC50 [3] was 70 nM and the IC50 [1] was 320 nM.
Molecule `CNCCN(C)Cc1c[nH]nc1-c1cc(OCCC2CCCCC2)cc(C(F)(F)F)c1` has an IC50 [3] of 21 nM and an IC50 [1] of 461 nM.
Molecule `CNCCN(C)Cc1c[nH]nc1-c1ccc(OC(C)C)cc1` has an IC50 [1] of 11 nM.
With `CNCCN(C)Cc1cn[nH]c1-c1ccc(OC(C)C)c(Cl)c1` the IC50 [1] was 10 nM.
For `CNCCN(C)Cc1n[nH]cc1-c1ccc(Oc2cccc(C(=O)N(C)C)c2)cc1`, the IC50 [3] was 347 nM and the IC50 [1] was 2 nM.
